Calls of active or inactive are those of the source. No cut-off for these calls is given here.

The target in data set [1] is T1, Epidermal growth factor receptor (Homo sapiens, UniProt P00533). The data set can be described thus: Inhibition of human recombinant EGFR using Ulight-CAGAGAIETDKEYYTVKD as substrate after 15 mins by time-resolved fluorimetric analysis.
The target of data set [2] is T1, Epidermal growth factor receptor. To be noted: A549, at 1 µM.
For data set [3] the target is unchanged. To be noted: A549, at 1 µM. This is another data set of the same source.
Data set [4] deals with NCI-H1975. The data set can be described thus: Antiproliferative activity against gefitinib-resistant human NCI-H1975 cells expressing EGFR T790M mutant after 3 days by MTT assay. The class given is functional, cell-based. To be noted: NCI-H1975, 72 h. Background: Tetrazolium dyes change colour on reduction, which living cells bring about.
Data set [5] has as its target T2, Receptor tyrosine-protein kinase erbB-2 (Homo sapiens, UniProt P04626). The data set can be described thus: Inhibition of ErbB2 by time-resolved fluorometry.
Data set [6] relates to A549. The data set can be described thus: Drug uptake in human A549 cells at 1 uM incubated for 1 hr measured 8 hrs post-wash out by LC-MS analysis. The class given is ADME, cell-based. The note with it: a549, 1 h. The method, boiled down:
(§1)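 A549 cells plated 24 h, then exposed 1 h at 37 °C to 1 μM compound (0.1% DMSO final), assayed immediately or 8 h after three washes with fresh medium. Ethanol extraction at 4 °C, extract dried, redissolved, quantified by LC−MS against 50 nM–5 μM calibration (LOQ 50 nM, LOD 20 nM).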

Data set [7] in a line: Drug degradation of the compound assessed as thiol-conjugate formation at 1 uM up to 24 hrs at pH 7.4 in the presence of GSH. The class given is physicochemical. To be noted: buffer, pH 7.4, 24 h. Put shortly:
(§2)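 Conjugate formation checked by HPLC−UV and HPLC−ESI-MS after adding freshly prepared thiol (2 mM; cysteamine, NAC, DTT or reduced GSH) to PBS pH 7.4 holding compound at 1 μM, 37 °C; sampled up to 24 h.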

Data set [8] in a line: Chemical stability of the compound assessed as compound remaining at 1 uM after 1 hr at pH 7.4 in the presence of GSH. The class given is physicochemical. The note with it: buffer, read-out: Stability. The method, boiled down: (§3)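 Test compound (1 μM) in PBS pH 7.4 with freshly prepared thiol (DTT, GSH, NAC or cysteamine, 2 mM), incubated 1 h at 37 °C; parent remaining quantified by LC−UV and LC−ESI-MS, mean ± SD, n = 3.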

Data set [9] in a line: Metabolic stability in rat plasma assessed as compound remaining at 1 uM after 24 hrs. The class given is ADME, cell-free. The note with it: read-out: Stability. The method, boiled down: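 Incubation of compound (1 μM) in 80% (v/v) rat plasma at 37 °C for 24 h; parent remaining determined by LC−UV and LC−ESI-MS, mean ± SD, n = 3.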
The target of data set [10] is T2, Receptor tyrosine-protein kinase erbB-2. The data set can be described thus: Inhibition of ErbB2 up to 10 uM by time-resolved fluorometry.
In data set [11] the test system is A549. The data set can be described thus: Drug uptake in human A549 cells at 1 uM after 1 hr by LC-MS analysis. The class given is ADME, cell-based. To be noted: a549, 1 h. Put shortly: as §1
The nature of data set [12]: Chemical stability of the compound assessed as compound remaining at 1 uM after 1 hr at pH 7.4 in the presence of NAC. The class given is physicochemical. The note with it: buffer, read-out: Stability. The method, boiled down:
as §3

A short description of data set [13]: Chemical stability of the compound in 0.01 M borate buffer assessed as compound remaining at 1 uM after 24 hrs at pH 9. The class given is physicochemical. To be noted: read-out: Stability. Put shortly:
(§4)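 Buffer stability at pH 7.4 or pH 9.0, compound at 1 μM, 37 °C for 24 h; percentage of parent left measured by LC−UV and LC−ESI-MS, mean ± SD, n = 3.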

Data set [14] in a line: Chemical stability of the compound assessed as compound remaining at 1 uM after 1 hr at pH 7.4 in the presence of DTT. The class given is physicochemical. To be noted: buffer, read-out: Stability. The method, boiled down: as §3
Data set [15] can be described thus: Chemical stability of the compound in 0.01 M PBS buffer assessed as compound remaining at 1 uM after 24 hrs at pH 7.4. The class given is physicochemical. The note with it: read-out: Stability. Put shortly: as §4
A short description of data set [16]: Drug degradation of the compound assessed as thiol-conjugate formation at 1 uM up to 24 hrs at pH 7.4 in the presence of cysteamine. The class given is physicochemical. The note with it: buffer, pH 7.4, 24 h. Put shortly: as §2
The nature of data set [17]: Drug degradation of the compound assessed as thiol-conjugate formation at 1 uM up to 24 hrs at pH 7.4 in the presence of NAC. The note with it: buffer, pH 7.4, 24 h. The class given is physicochemical. Put shortly: as §2
A short description of data set [18]: Chemical stability of the compound assessed as compound remaining at 1 uM after 1 hr at pH 7.4 in the presence of cysteamine. The class given is physicochemical. To be noted: buffer, read-out: Stability. Put shortly: as §3
Data set [19] concerns A549. As to the kind of experiment: Prodrug conversion in human A549 cell lysate assessed as N-(4-(3-bromophenylamino)quinazolin-6-yl)acrylamide level at 10 uM after 1 hr by HPLC-HRMS analysis. The class given is ADME, cell-based. To be noted: a549, 1 h. Put shortly:
(§5)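 A549 cells grown 2 days, lysed by freeze/thaw; lysate pre-spiked with 2 mM cysteine, compound added from fresh DMSO stock to 10 μM final, 37 °C. Aliquots at 0, 1 and 4 h quenched with double volume acetonitrile, centrifuged, analysed by LC−HRMS in positive ion mode.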

For data set [20], the system named is A549. As to the kind of experiment: Drug metabolism in human A549 cell lysate assessed as N-(4-(3-bromophenylamino)quinazolin-6-yl)acrylamide-cysteine adduct level at 10 uM after 1 hr by HPLC-HRMS analysis. The class given is ADME, cell-based. To be noted: a549, 1 h. The method, boiled down:
as §5

Data set [21] in a line: Drug degradation of the compound assessed as thiol-conjugate formation at 1 uM up to 24 hrs at pH 7.4 in the presence of DTT. The class given is physicochemical. The note with it: buffer, pH 7.4, 24 h. The method, boiled down:
as §2

The subject of data set [22] is NCI-H1975. As to the kind of experiment: Ratio of gefitinib IC50 to compound IC50 for human NCI-H1975 cells. The class given is functional.
For data set [23], the target named is Epidermal growth factor receptor (Homo sapiens, UniProt P00533, T790M). The data set can be described thus: (§6) Inhibition of EGFR T790M mutant autophosphorylation in human NCI-H1975 cells after 1 hr by Western blot analysis. The class given is cell-based. On the technique in general: In western blotting, separated proteins are transferred to a membrane and probed.

In data set [24] the test system is Epidermal growth factor receptor (Homo sapiens), P00533 [T790M]. The data set is described as §6. The class given is cell-based.
Sequence of Epidermal growth factor receptor (Homo sapiens), P00533 [T790M] (P00533 whole entry T790M): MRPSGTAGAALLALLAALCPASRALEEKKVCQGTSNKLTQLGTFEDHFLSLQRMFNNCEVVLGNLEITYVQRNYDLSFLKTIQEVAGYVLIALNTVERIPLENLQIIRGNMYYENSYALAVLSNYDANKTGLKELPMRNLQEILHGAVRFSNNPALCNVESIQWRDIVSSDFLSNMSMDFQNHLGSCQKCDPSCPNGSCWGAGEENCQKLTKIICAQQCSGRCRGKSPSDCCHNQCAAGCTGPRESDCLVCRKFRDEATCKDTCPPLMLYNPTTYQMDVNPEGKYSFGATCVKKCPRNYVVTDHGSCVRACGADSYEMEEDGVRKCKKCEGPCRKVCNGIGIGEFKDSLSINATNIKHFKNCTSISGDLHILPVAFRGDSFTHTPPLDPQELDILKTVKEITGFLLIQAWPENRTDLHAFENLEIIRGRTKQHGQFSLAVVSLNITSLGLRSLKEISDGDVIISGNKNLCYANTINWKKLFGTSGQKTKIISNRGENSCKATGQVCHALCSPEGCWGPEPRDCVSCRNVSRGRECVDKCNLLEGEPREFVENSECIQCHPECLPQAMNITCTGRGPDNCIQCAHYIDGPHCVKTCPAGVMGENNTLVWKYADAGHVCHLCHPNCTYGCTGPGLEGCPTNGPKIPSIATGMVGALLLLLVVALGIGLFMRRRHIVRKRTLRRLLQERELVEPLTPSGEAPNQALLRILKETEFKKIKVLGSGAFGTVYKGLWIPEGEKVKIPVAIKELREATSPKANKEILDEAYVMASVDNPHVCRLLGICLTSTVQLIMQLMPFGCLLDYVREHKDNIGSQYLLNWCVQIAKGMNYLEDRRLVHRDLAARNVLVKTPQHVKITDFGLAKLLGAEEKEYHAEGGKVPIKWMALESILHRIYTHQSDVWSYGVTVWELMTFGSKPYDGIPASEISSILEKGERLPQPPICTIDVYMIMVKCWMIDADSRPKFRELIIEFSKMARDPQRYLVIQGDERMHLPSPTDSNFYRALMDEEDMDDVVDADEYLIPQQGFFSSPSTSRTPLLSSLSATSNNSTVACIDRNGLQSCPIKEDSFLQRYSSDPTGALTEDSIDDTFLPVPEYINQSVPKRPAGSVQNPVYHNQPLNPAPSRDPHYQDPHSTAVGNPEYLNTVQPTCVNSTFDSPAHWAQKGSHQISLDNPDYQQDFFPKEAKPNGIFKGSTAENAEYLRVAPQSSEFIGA

T2 sequence (P04626 whole entry): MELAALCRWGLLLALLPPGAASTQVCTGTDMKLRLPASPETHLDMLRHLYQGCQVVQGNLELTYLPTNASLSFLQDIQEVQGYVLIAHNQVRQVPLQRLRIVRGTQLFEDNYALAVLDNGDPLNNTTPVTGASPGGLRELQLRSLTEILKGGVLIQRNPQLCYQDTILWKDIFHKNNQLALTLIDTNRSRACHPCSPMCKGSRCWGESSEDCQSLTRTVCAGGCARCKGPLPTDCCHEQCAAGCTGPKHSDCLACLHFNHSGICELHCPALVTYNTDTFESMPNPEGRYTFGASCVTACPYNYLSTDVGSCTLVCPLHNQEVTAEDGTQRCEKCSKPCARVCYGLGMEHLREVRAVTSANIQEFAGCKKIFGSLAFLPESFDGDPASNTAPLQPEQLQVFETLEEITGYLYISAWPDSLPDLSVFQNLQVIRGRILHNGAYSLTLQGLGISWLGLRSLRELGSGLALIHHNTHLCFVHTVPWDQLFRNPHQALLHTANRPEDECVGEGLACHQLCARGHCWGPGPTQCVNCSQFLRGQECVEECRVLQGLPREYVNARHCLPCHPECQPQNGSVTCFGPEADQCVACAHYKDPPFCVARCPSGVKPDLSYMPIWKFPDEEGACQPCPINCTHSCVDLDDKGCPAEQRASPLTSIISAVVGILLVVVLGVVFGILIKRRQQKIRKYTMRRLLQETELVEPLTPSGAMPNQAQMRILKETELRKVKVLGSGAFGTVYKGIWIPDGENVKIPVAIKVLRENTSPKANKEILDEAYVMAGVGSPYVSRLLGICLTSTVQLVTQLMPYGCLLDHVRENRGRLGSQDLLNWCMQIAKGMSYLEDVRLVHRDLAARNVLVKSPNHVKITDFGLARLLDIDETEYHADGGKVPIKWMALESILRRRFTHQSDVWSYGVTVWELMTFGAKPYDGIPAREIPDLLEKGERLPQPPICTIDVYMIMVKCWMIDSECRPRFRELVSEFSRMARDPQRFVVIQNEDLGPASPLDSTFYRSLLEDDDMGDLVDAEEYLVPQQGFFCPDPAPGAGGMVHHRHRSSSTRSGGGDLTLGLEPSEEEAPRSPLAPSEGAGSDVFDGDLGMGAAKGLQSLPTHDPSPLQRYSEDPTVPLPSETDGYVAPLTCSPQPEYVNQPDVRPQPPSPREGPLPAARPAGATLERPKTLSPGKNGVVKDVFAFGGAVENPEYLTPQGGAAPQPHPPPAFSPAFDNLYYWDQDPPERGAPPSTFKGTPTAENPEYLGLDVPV
T1 sequence (P00533 whole entry): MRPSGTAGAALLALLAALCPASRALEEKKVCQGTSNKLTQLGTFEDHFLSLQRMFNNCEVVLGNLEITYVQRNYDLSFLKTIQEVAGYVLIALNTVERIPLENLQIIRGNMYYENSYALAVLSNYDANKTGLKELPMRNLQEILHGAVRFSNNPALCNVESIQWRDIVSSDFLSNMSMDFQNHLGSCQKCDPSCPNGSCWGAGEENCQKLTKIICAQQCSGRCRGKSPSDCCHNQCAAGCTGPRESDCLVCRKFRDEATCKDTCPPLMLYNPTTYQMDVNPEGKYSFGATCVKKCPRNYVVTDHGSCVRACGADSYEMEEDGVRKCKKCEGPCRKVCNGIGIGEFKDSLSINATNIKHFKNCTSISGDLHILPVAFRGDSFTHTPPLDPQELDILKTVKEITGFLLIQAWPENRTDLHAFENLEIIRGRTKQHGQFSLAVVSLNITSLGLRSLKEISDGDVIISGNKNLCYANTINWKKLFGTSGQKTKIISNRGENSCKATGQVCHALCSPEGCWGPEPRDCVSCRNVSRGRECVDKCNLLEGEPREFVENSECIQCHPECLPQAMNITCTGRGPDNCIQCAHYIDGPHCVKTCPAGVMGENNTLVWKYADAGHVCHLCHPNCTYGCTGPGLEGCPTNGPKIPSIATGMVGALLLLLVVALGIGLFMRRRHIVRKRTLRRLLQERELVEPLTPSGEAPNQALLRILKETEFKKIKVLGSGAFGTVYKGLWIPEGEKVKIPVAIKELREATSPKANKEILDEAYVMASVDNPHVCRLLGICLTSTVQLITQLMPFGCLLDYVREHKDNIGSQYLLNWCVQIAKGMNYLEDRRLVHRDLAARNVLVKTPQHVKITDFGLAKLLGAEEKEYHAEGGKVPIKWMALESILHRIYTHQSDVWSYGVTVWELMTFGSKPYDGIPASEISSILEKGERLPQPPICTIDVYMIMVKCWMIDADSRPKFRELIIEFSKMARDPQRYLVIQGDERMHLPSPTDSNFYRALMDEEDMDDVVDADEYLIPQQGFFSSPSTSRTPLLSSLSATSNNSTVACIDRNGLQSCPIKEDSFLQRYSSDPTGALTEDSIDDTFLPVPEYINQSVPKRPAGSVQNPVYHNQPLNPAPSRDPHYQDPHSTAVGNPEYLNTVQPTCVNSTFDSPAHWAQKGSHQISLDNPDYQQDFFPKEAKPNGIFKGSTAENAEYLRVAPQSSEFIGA
Sequence of Epidermal growth factor receptor (Homo sapiens, UniProt P00533, T790M) (P00533 whole entry T790M): as the sequence (P00533 whole entry T790M) above

As to `CCOc1cc2ncc(C#N)c(Nc3ccc(OCc4ccccn4)c(Cl)c3)c2cc1NC(=O)CCN1CCOCC1`, the IC50 (as a rule, the concentration needed to halve the response being measured) is 37.5 nM in data set [1] and 2760 nM in the data set with NCI-H1975 [4]. Also, the results for the inhibition in [2] and in data set [3] were 39% and 48%, respectively.
With `CCOc1cc2ncc(C#N)c(Nc3ccc(OCc4ccccn4)c(Cl)c3)c2cc1NC(=O)CCN(C)C`, the IC50 in [5] worked out at 970 nM; in data set [1], 12.5 nM; in the data set on NCI-H1975 [4] it was 2030 nM. Further, the inhibition (usually the change of the read-out against control, counted positive when it falls) in data set [2] is 59%; in data set [3], 61%.
As for `CCOc1cc2ncc(C#N)c(Nc3ccc(F)c(Cl)c3)c2cc1NC(=O)CCN(C)C`, the figures for the IC50 (in data set [1]; in the data set with NCI-H1975 [4]) were 0.68 nM and 2370 nM, respectively. The inhibition in [2] came out at 67%; in data set [3] it was 88%.
The like results for `CN(C)CCC(=O)N(C)c1ccc2ncnc(Nc3cccc(Br)c3)c2c1` were, in that order, 17.4 nM, 13600 nM, 10% and 47%.
The like results for `CCOc1cc2ncc(C#N)c(Nc3ccc(F)c(Cl)c3)c2cc1NC(=O)CCN1CCCCC1` were, in that order, 2.21 nM, 2730 nM, 82% and 92%.
The like results for `C=CC(=O)Nc1cc2c(Nc3ccc(F)c(Cl)c3)c(C#N)cnc2cc1OCC` were, in that order, 1.46 nM, 3570 nM, 33% and 92%.
On to `CN(C)CCC(=O)Nc1ccc2ncnc(Nc3cccc(Br)c3)c2c1`, for which the values for the Drug uptake result with A549 [6] and with A549 [11] were “Not Active” and 0.05 nmol/mg, respectively. The Drug degradation result in [7], in data set [16], in data set [17] and in data set [21] was “Not Active” in each case. Moreover, the remaining at 1 h, 1 µM in data set [8] amounted to 101%; in [12], 100%; in [14] it was 99.2%; in data set [18] it was 100%. Moreover, the values for the remaining at 24 h, 1 µM in data set [9], in data set [13] and in data set [15] were 98.7%, 77% and 97.5%, respectively. In addition, the inhibition result in data set [10] is “inactive”. Moreover, the Drug metabolism result in the data set with A549 [19] and in the data set on A549 [20] was “Active” throughout.
As for `CCOc1cc2ncnc(Nc3ccc(F)c(Cl)c3)c2cc1NC(=O)CCN(C)C`, the values for the IC50 (in data set [1]; in the data set on NCI-H1975 [4]) were 0.27 nM and 2210 nM, respectively. Besides, in the data set on NCI-H1975 [22], the “Ratio IC50” value worked out at 3. For the same molecule, the inhibition in data set [2] came to 100%; in [3], 98%.
Consider `O=C(CCN1CCCCC1)Nc1ccc2ncnc(Nc3cccc(Br)c3)c2c1`, for which the IC50 in [1] came out at 0.27 nM; with NCI-H1975 [4], 6670 nM. The inhibition turned out to be 93% in data set [2] and 95% in [3].
As for `CCOc1cc2ncnc(Nc3ccc(F)c(Cl)c3)c2cc1NC(=O)CCN1CCCCC1`, the IC50 in [1] is 0.51 nM; in the data set on NCI-H1975 [4] it was 1610 nM. The “Ratio IC50” value in the data set on NCI-H1975 [22] was found to be 3. The inhibition in data set [2] was determined as 92%; in data set [3], 98%.
With `C=CC(=O)Nc1ccc2ncnc(Nc3cccc(Br)c3)c2c1`, the Drug uptake entry in the data set on A549 [6] and in the data set on A549 [11] was “Not Active” in each case. In addition, the Drug degradation result in data set [7], in data set [16] and in data set [17] was “Active” throughout. Also, the remaining at 1 h, 1 µM in data set [8] came to 63.8%; in data set [12], 85.6%; in data set [14], 100%; in [18], 20.1%. In addition, the remaining at 24 h, 1 µM was found to be 21.8% in [9], 105% in [13] and 102% in data set [15].
Turning to `C=CC(=O)Nc1cc2c(Nc3ccc(F)c(Cl)c3)ncnc2cc1OCC`, the IC50 amounted to 0.18 nM in data set [1] and 1620 nM in the data set on NCI-H1975 [4]. The inhibition was 99% in data set [2] and 96% in data set [3].
`CCOc1cc2ncnc(Nc3ccc(F)c(Cl)c3)c2cc1NC(=O)CCN1CCOCC1`: the half-inhibitory concentration (IC50) was 0.29 nM in data set [1] and 2110 nM in the data set with NCI-H1975 [4]. Further, the “Ratio IC50” value with NCI-H1975 [22] came out at 3. For the same molecule, the inhibition in data set [2] and in data set [3] was 97% in each case.
On to `Nc1ccc2ncnc(Nc3cccc(Br)c3)c2c1`, for which the Drug uptake entry in the data set on A549 [6] was “Not Active”; in the data set with A549 [11], 0.105 nmol/mg.
`O=C(CCN1CCOCC1)Nc1ccc2ncnc(Nc3cccc(Br)c3)c2c1`: the IC50 in data set [1] is 0.51 nM; in the data set on NCI-H1975 [4], above 20000 nM. Besides, the inhibition was 91% in data set [2] and 98% in [3].
In the same order, the values of `CCOc1cc2ncc(C#N)c(Nc3ccc(F)c(Cl)c3)c2cc1NC(=O)CCN1CCOCC1` are 2.02 nM, 3930 nM, 48% and 86%.
On to `CCOc1cc2ncc(C#N)c(Nc3ccc(OCc4ccccn4)c(Cl)c3)c2cc1NC(=O)CCN1CCCCC1`, for which the half-inhibitory concentration (IC50) in data set [5] stood at 980 nM; in data set [1], 24.8 nM; in data set [23], 150 nM; in the data set on NCI-H1975 [4], 710 nM. In addition, the “Ratio IC50” value in the data set with NCI-H1975 [22] stood at 11. For the same molecule, the inhibition in data set [2] was 58%; in data set [3], 71%; in data set [24] it was “Dose-dependent effect”.

Values taken from ChEMBL document CHEMBL2029270, “Irreversible inhibition of epidermal growth factor receptor activity by 3-aminopropanamides” (J Med Chem, 2012).
